Measured values: ChEMBL document CHEMBL1149350, “Synthesis of novel chemical probes for the study of tanshinone binding proteins” (Bioorg Med Chem Lett, 2006)
The source made the active and inactive calls. The calls are words filed in the database; no cut-off is given here.

How the values were obtained:
RAW264.7 [1] = test: Inhibition of TRAP activity in RANKL-induced osteoclastogenesis in RAW 264.7 cells; format: functional, cell-based; conditions: Mus musculus
Method in brief: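 RAW264.7 cells seeded at 1 × 10³/well in α-MEM/10% FBS with 100 ng/ml RANKL; compounds added next day. On day 4 multinucleated cells fixed (10% formalin 10 min, 95% ethanol 1 min) and dried, then given 50 mM citrate pH 4.6 with 10 mM tartrate and 5 mM p-nitrophenylphosphate for 30 min. Stopped in 0.1 N NaOH, A410 read; triplicate; IC50 from mean % of control.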

RAW264.7 [2] = test: Antiproliferative activity against RAW 264.7 cells in RANKL-induced osteoclastogenesis; format: functional, cell-based; conditions: Mus musculus

| Structure (SMILES) | IC50 (RAW264.7 [1]) [µM] | IC50 (RAW264.7 [2]) [µM] | Activity (RAW264.7 [2]) |
| --- | --- | --- | --- |
| Cc1coc2c1C(=O)C(=O)c1c-2ccc2c1CCCC2(C)COC(=O)COCCOC(=O)COc1cccc(C2(C(F)(F)F)N=N2)c1 (stereo not given) | 15 | > 20 |  |
| Cc1coc2c1C(=O)C(=O)c1c-2ccc2c1CC[C@H](O)C2(C)C | 12.8 | > 20 |  |
| Cc1coc2c1C(=O)C(=O)c1c-2ccc2c1CC[C@H](OC(=O)c1ccccc1)C2(C)C | 19.1 |  | inactive |
| CCC(=O)O[C@H]1CCc2c(ccc3c2C(=O)C(=O)c2c(C)coc2-3)C1(C)C | 16.7 |  | inactive |
| Cc1coc2c1C(=O)C(=O)c1c-2ccc2c1CCCC2(C)CO (stereo not given) [TANSHINONE IIB] | 15.6 | > 20 |  |
| Cc1coc2c1C(=O)C(=O)c1c-2ccc2c1CC[C@H](OCCO)C2(C)C | 10.2 |  | inactive |
| Cc1coc2c1C(=O)C(=O)c1c-2ccc2c1CCCC2(C)COC(=O)COCCOC(=O)CCCCC1SCC2NC(=O)NC21 (stereo not given) | 12.4 | 18.3 |  |
| Cc1coc2c1C(=O)C(=O)c1c-2ccc2c1CC[C@H](OCCOC(=O)CCCCC1SCC3NC(=O)NC31)C2(C)C (stereo not given in full) | 9.56 | 18.7 |  |
| Cc1coc2c1C(=O)C(=O)c1c-2ccc2c1CC[C@H](OCCOC(=O)COc1cccc(C3(C(F)(F)F)N=N3)c1)C2(C)C | 18 | > 20 |  |
| Cc1coc2c1C(=O)C(=O)c1c-2ccc2c1CCCC2(C)C [TANSHINONE IIA] | 18.2 |  | inactive |
